Measured values: ChEMBL document CHEMBL1123957, “Cholecystokinin antagonists. Synthesis and biological evaluation of 3-substituted 1,4-benzodiazepin-2-amines” (J Med Chem, 1988)

Legend:
Cholecystokinin receptor = target: T1, Cholecystokinin receptor (Rattus norvegicus, UniProt P30551+P30553); assay: Binding affinity towards cholecystokinin receptor by the displacement of [125I]CCK-33 in rat pancreatic tissue
T1 sequence (P30551 whole entry): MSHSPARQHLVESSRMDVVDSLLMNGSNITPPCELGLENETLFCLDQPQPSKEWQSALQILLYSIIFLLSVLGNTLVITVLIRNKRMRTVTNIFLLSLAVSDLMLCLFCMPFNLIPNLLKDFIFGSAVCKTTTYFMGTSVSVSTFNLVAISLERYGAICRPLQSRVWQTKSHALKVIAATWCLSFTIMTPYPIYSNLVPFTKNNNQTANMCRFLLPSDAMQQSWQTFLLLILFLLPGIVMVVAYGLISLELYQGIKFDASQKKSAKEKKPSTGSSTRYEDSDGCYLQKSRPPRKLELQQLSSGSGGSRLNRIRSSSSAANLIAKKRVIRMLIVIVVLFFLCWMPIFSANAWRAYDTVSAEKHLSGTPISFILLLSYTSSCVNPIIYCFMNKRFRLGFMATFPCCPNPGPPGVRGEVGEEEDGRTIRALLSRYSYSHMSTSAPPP
T1 sequence (P30553 whole entry): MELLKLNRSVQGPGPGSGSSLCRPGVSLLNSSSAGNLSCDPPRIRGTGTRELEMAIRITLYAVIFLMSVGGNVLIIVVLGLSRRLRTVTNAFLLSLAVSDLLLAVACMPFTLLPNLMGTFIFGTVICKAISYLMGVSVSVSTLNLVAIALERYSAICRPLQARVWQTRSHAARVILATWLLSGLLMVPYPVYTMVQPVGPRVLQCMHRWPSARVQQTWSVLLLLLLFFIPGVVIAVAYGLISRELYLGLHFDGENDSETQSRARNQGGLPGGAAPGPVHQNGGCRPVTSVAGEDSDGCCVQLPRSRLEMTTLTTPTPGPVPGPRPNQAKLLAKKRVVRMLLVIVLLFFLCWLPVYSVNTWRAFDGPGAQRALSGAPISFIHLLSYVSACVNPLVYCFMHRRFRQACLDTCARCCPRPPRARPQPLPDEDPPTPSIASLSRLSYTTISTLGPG
Summary of the method: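 Radioligand displacement assays: [125I]CCK-33 binding to rat pancreas or guinea pig cerebral cortex tissue, and [125I]gastrin binding to guinea pig gastric glands, each run by earlier-described methods. Reported values are means of triplicate determinations.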

Cavia porcellus = organism: Cavia porcellus; assay: Inhibition of binding of [125I]gastrin to guinea pig gastric glands; conditions: Stomach

| Compound | IC50 (Cholecystokinin receptor) | IC50 (Cavia porcellus) |
| --- | --- | --- |
| Fc1ccccc1C1=N[C@H](Cc2c[nH]c3ccccc23)C(Nc2ccccc2)=Nc2ccccc21 | 34 µM |  |
| N#CNC1=Nc2ccccc2C(c2ccccc2F)=N[C@@H]1Cc1c[nH]c2ccccc12 | 2 µM |  |
| O=C(O)CNC1=Nc2ccccc2C(c2ccccc2F)=N[C@@H]1Cc1c[nH]c2ccccc12 | 3.6 µM | 2.5 µM |
| CNC1=Nc2ccccc2C(c2ccccc2NC)=N[C@@H]1Cc1c[nH]c2ccccc12 | 100 µM | 100 µM |
| CNC1=Nc2ccccc2C(c2ccccc2F)=N[C@@H]1Cc1c[nH]c2ccccc12 | 4.4 µM | 67 µM |
| CCCNC1=Nc2ccccc2C(c2ccccc2F)=N[C@@H]1Cc1c[nH]c2ccccc12 | 2.7 µM | 100 µM |
| CCOC(=O)CNC1=Nc2ccccc2C(c2ccccc2F)=N[C@@H]1Cc1c[nH]c2ccccc12 | 23 µM | 100 µM |
| NC1=Nc2ccccc2C(c2ccccc2F)=N[C@@H]1Cc1c[nH]c2ccccc12 | 1.7 µM | 100 µM |
| CNC1=Nc2ccc(Cl)cc2C(c2ccccc2)=[N+]([O-])C1 [CHLORDIAZEPOXIDE] | 100 µM | 100 µM |
